How the values were obtained:
MDA-MB-468 = assay: Growth inhibition of human MDA-MB-468 cells after 72 hrs by MTT assay; format: functional; settings: MDA-MB-468, 72 h
MDA-MB-231 = assay: Growth inhibition of human MDA-MB-231 cells after 72 hrs by MTT assay; format: functional; settings: MDA-MB-231, 72 h
MCF7 = assay: Growth inhibition of human MCF7 cells after 72 hrs by MTT assay; format: functional; settings: MCF7, 72 h
A549 = assay: Growth inhibition of human A549 cells after 72 hrs by MTT assay; format: functional; settings: A549, 72 h
[1] = Inhibition of CREB-mediated gene transcription in human HEK293T cells by renilla luciferase reporter assay; format: cell-based; settings: HEK-293T
How it was run: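 HEK 293T cells transfected with pCRE-RLuc, replated after 3 h and attached overnight; compound added, then forskolin (final 10 µM) 30 min later; 5 h at 37 °C.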

[2] = Inhibition of KIX domain of CBP interaction with KID domain of CREB after 20-24 hrs by Renilla luciferase complementation assay
How it was run: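 RLucC-KIX (20 ng) and KID-RLucN lysate (1.0 µg) per reaction in Renilla lysis buffer with compound, incubated at 4 °C for 20–24 h; residual luminescence read with benzyl-coelenterazine in PBS pH 7.4.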

## O=C(Nc1ccccn1)c1cc2ccccc2cc1O
MDA-MB-468
  GI50: 5.69 µM
MDA-MB-231
  GI50: 44.2 µM
MCF7
  GI50: 6.25 µM
A549
  GI50: 75.8 µM
[1]
  IC50: > 50 µM
[2]
  IC50: 1.69 µM

## O=C(Nc1ccncc1)c1cc2ccccc2cc1O
MDA-MB-468
  GI50: 63.4 µM
MDA-MB-231
  GI50: 35.5 µM
MCF7
  GI50: 15.8 µM
A549
  GI50: 25 µM
[1]
  IC50: 20.7 µM
[2]
  IC50: 16.3 µM

## O=C(Nc1ccc(Br)cc1)c1cc2ccccc2cc1O
MDA-MB-468
  GI50: 6.61 µM
MDA-MB-231
  GI50: 9.93 µM
MCF7
  GI50: 1.83 µM
A549
  GI50: 3.98 µM
[1]
  IC50: 3.45 µM
[2]
  IC50: 9.59 µM

## O=C(Nc1ccc(F)c(F)c1)c1cc2ccccc2cc1O
MDA-MB-468
  GI50: 4.19 µM
MDA-MB-231
  GI50: 11.6 µM
MCF7
  GI50: 2.09 µM
A549
  GI50: 3.57 µM
[1]
  IC50: 3.73 µM
[2]
  IC50: 2.39 µM

## Nc1ccc(NC(=O)c2cc3ccccc3cc2O)cc1
MDA-MB-468
  GI50: 57.1 µM
MDA-MB-231
  GI50: > 100 µM
MCF7
  GI50: 28 µM
A549
  GI50: 51.6 µM
[1]
  IC50: > 50 µM
[2]
  IC50: 25.4 µM

## O=C(Nc1ccc(O)cc1)c1cc2ccccc2cc1O
MDA-MB-468
  GI50: 65.3 µM
MDA-MB-231
  GI50: > 100 µM
MCF7
  GI50: 9.52 µM
A549
  GI50: 28.1 µM
[1]
  IC50: 40.5 µM
[2]
  IC50: 28.2 µM

## O=C(Nc1ccc(F)c(Cl)c1)c1cc2ccccc2cc1O
MDA-MB-468
  GI50: 0.85 µM
MDA-MB-231
  GI50: 2.2 µM
MCF7
  GI50: 6.86 µM
A549
  GI50: 3.65 µM
[1]
  IC50: 2.29 µM
[2]
  IC50: 5.13 µM

## O=C(Nc1ccc(I)cc1)c1cc2ccccc2cc1O
MDA-MB-468
  GI50: 2.94 µM
MDA-MB-231
  GI50: 7.87 µM
MCF7
  GI50: 9.76 µM
A549
  GI50: 5.51 µM
[1]
  IC50: 4.98 µM
[2]
  IC50: 34.5 µM

From ChEMBL document CHEMBL2203129, “Structure-activity relationship studies of naphthol AS-E and its derivatives as anticancer agents by inhibiting CREB-mediated gene transcription” (Bioorg Med Chem, 2012)
